# Calls of active or inactive are those of the source. The rule behind the calls is not given here.
# Tests used:
# SMMC-7721 [1] = test: Cytotoxicity against human SMMC7721 cells for 72 hrs under hypoxic condition by MTT assay; type: functional, cell-based; conditions: SMMC-7721, 72 h
# Procedure, shortened: (§1)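 RPMI-1640 with heat-inactivated 10% FBS plus penicillin/streptomycin; hypoxia 3% O2, 5% CO2 or normoxia 20% O2, 5% CO2, 37 °C. Compounds dissolved in DMSO at 10.0 mg/mL (stock), then diluted; cells seeded 5×10³ per well. Viability read by MTT kit; IC50 taken as concentration giving 50% absorbance inhibition versus control cells.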
# PC-3 [2] = test: Cytotoxicity against human PC3 cells for 72 hrs under normoxic condition by MTT assay; type: functional, cell-based; conditions: PC-3, 72 h; procedure, shortened: as §1
# KB [3] = test: Cytotoxicity against human KB cells for 72 hrs under hypoxic condition by MTT assay; type: functional, cell-based; procedure, shortened: as §1
# KB [4] = test: Cytotoxicity against human KB cells for 72 hrs under normoxic condition by MTT assay; type: functional, cell-based; procedure, shortened: as §1
# SMMC-7721 [5] = test: Cytotoxicity against human SMMC7721 cells for 72 hrs under normoxic condition by MTT assay; type: functional, cell-based; conditions: SMMC-7721, 72 h; procedure, shortened: as §1
# K562 [6] = test: Cytotoxicity against human K562 cells for 72 hrs under hypoxic condition by MTT assay; type: functional, cell-based; conditions: K562, 72 h; procedure, shortened: as §1
# K562 [7] = test: Cytotoxicity against human K562 cells for 72 hrs under normoxic condition by MTT assay; type: functional, cell-based; conditions: K562, 72 h; procedure, shortened: as §1
# A549 [8] = test: Cytotoxicity against human A549 cells for 72 hrs under hypoxic condition by MTT assay; type: functional, cell-based; conditions: A549, 72 h; procedure, shortened: as §1
# PC-3 [9] = test: Cytotoxicity against human PC3 cells for 72 hrs under hypoxic condition by MTT assay; type: functional, cell-based; conditions: PC-3, 72 h; procedure, shortened: as §1
# A549 [10] = test: Cytotoxicity against human A549 cells for 72 hrs under normoxic condition by MTT assay; type: functional, cell-based; conditions: A549, 72 h; procedure, shortened: as §1
# K562 [11] = test: Induction of apoptosis in human K562 cells under hypoxic condition assessed as decrease in PARP level at 10 uM for 48 hrs by Western blotting
# K562 [12] = test: Induction of apoptosis in human K562 cells under hypoxic condition assessed as decrease in procaspase-3 level at 10 uM for 48 hrs by Western blotting; type: functional, cell-based
# Procedure, shortened: (§2)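 K562 treated 48 h under hypoxia (3% O2) or normoxia (20% O2), 5% CO2, 37 °C. Lysis buffer: 150 mM NaCl, 50 mM Tris-HCl pH 8.0, 2 mM EGTA, 2 mM EDTA, 25 mM NaF, 25 mM β-glycerophosphate, 0.2% Triton X-100, 0.3% NP-40, 0.1 mM PMSF. Extracts immunoblotted for procaspase-3, cleaved caspase-3, PARP and XIAP.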
# K562 [13] = test: Induction of apoptosis in human K562 cells under hypoxic condition assessed as DNA fragmentation at 10 uM for 48 hrs using propidium iodide by flow cytometry; type: functional, cell-based
# Procedure, shortened: (§3)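 K562 held under hypoxia (3% O2, 5% CO2) or normoxia (20% O2, 5% CO2) at 37 °C, treated 48 h. Cells washed in PBS, fixed in 75% ethanol at −20 °C overnight, RNase-treated 30 min at 37 °C, PI-stained 30 min at room temperature in the dark. DNA content and apoptotic fraction read by flow cytometry.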
# K562 [14] = test: Induction of apoptosis in human K562 cells under hypoxic condition assessed as accumulation at Sub-G1 phase at 10 uM for 48 hrs using propidium iodide by flow cytometry (reference value: 13.03%); type: functional
# K562 [15] = test: Induction of apoptosis in human K562 cells under hypoxic condition assessed as decrease in XIAP level at 10 uM for 48 hrs by Western blotting; type: functional, cell-based; procedure, shortened: as §2
# K562 [16] = test: Induction of apoptosis in human K562 cells under normoxic condition assessed as DNA fragmentation at 10 uM for 48 hrs using propidium iodide by flow cytometry; type: functional, cell-based; procedure, shortened: as §3
# K562 [17] = test: Induction of apoptosis in human K562 cells under normoxic condition assessed as accumulation at Sub-G1 phase at 10 uM for 48 hrs using propidium iodide by flow cytometry (reference value: 5.27%); type: functional
# K562 [18] = test: Induction of apoptosis in human K562 cells under hypoxic condition assessed as decrease in PARP level at 10 uM for 48 hrs by Western blotting; type: functional, cell-based; procedure, shortened: as §2
# K562 [19] = test: Induction of apoptosis in human K562 cells under hypoxic condition assessed as decrease in XIAP level at 10 uM for 48 hrs by Western blotting
# K562 [20] = test: Induction of apoptosis in human K562 cells under hypoxic condition assessed as decrease in procaspase-3 level at 10 uM for 48 hrs by Western blotting
# K562 [21] = test: Induction of apoptosis in human K562 cells under hypoxic condition assessed as caspase-3 cleavage at 10 uM for 48 hrs by Western blotting; type: functional, cell-based; procedure, shortened: as §2
Compound,IC50 (SMMC-7721 [1]) [µM],IC50 (PC-3 [2]) [µM],IC50 (KB [3]) [µM],IC50 (KB [4]) [µM],IC50 (SMMC-7721 [5]) [µM],IC50 (K562 [6]) [µM],IC50 (K562 [7]) [µM],IC50 (A549 [8]) [µM],IC50 (PC-3 [9]) [µM],IC50 (A549 [10]) [µM],other results
CCCCCCCOCNc1n[n+]([O-])c2ccccc2[n+]1[O-],3.09,1.21,14,2.52,7.03,6.17,2.97,3.49,0.39,2.61,
CC(C)CCOCNc1n[n+]([O-])c2ccccc2[n+]1[O-],2.86,11.1,5.21,3.04,15.9,5.85,13.1,2.11,7.52,7.27,
CC(OCNc1n[n+]([O-])c2ccccc2[n+]1[O-])c1ccccc1 (stereo not drawn),2.47,6.08,14,2.51,12.9,2.24,8.72,2.81,10.7,2.71,
[O-][n+]1nc(NCOCc2ccc(Cl)cc2)[n+]([O-])c2ccccc21,0.81,5.76,8.26,1.3,14.5,1.85,3.26,2.19,5.1,1.47,
COc1ccc2c(c1)[n+]([O-])nc(NCOCc1ccccc1)[n+]2[O-],1.19,8.58,18.1,2.4,21.4,0.24,27.5,4.47,88.5,2.5,
COCNc1n[n+]([O-])c2ccccc2[n+]1[O-],2.48,7.51,9.07,1.58,6.67,3.79,7.8,2.77,4.27,7.45,
CCCCOCNc1n[n+]([O-])c2ccccc2[n+]1[O-],3.99,14.7,15.2,1.75,21.1,3.24,17.6,2.32,6.01,6.31,
[O-][n+]1nc(NCOCc2ccc(C(F)(F)F)cc2)[n+]([O-])c2ccccc21,0.78,7.65,19.8,0.39,9.45,1.24,18.3,4.27,9.31,8.42,Activity (K562 [11]): Active; Activity (K562 [12]): Active; Activity (K562 [13]): Active; Activity (K562 [14]): 32.11%; Activity (K562 [15]): Active; Activity (K562 [16]): Active; Activity (K562 [17]): 9.5%; Activity (K562 [18]): Active; Activity (K562 [19]): Active; Activity (K562 [20]): Active; Activity (K562 [21]): Active
CCCOCNc1n[n+]([O-])c2ccccc2[n+]1[O-],5.53,14.2,10.2,1.95,19.5,3.89,17.6,3.74,7.4,7.46,
Nc1n[n+]([O-])c2ccccc2[n+]1[O-] [TIRAPAZAMINE],4.75,21,18.7,6.29,32.8,1.81,19.4,1.93,1.17,7.43,
COc1ccc2c(c1)[n+]([O-])nc(NCOC(C)c1ccccc1)[n+]2[O-] (stereo not drawn),0.74,4.14,12.4,0.22,8.04,0.25,6.69,0.22,> 100,3.13,
CCOCNc1n[n+]([O-])c2ccccc2[n+]1[O-],4.23,15.9,22.5,2.8,27.1,4.99,15.4,4.09,7.4,10.5,Activity (K562 [11]): Active; Activity (K562 [12]): Active; Activity (K562 [13]): Active; Activity (K562 [14]): 33.07%; Activity (K562 [15]): Active; Activity (K562 [16]): Active; Activity (K562 [17]): 14.13%; Activity (K562 [18]): Active; Activity (K562 [19]): Active; Activity (K562 [20]): Active; Activity (K562 [21]): Active
[O-][n+]1nc(NCOCc2ccccc2)[n+]([O-])c2ccccc21,4.79,13.4,12.3,5.72,20.1,4.69,16.1,4.14,11.9,10.8,
[O-][n+]1nc(NCOC2CCCCC2)[n+]([O-])c2ccccc21,4.17,3.25,22.1,4.39,28.2,4.88,10.8,1.2,6.67,5.18,
COc1ccc(COCNc2n[n+]([O-])c3ccccc3[n+]2[O-])cc1,1.15,14.5,14.2,4.06,22,0.66,20.1,3.32,52.8,7.64,Activity (K562 [11]): Active; Activity (K562 [12]): Active; Activity (K562 [13]): Active; Activity (K562 [14]): 54.24%; Activity (K562 [15]): Active; Activity (K562 [16]): Active; Activity (K562 [17]): 14.95%; Activity (K562 [18]): Active; Activity (K562 [19]): Active; Activity (K562 [20]): Active; Activity (K562 [21]): Active
CCCCCOCNc1n[n+]([O-])c2ccccc2[n+]1[O-],3.05,9.2,39.5,1.22,17,3.3,14.5,2.9,8.51,6.46,
O=[N+]([O-])c1cccc(COCNc2n[n+]([O-])c3ccccc3[n+]2[O-])c1,0.52,3.07,16.6,0.58,8.54,0.65,5.65,3.44,> 100,2.89,
CCCOCNc1n[n+]([O-])c2cc(OC)ccc2[n+]1[O-],1.07,6.57,12,3.2,2.88,3.52,4.28,2.54,10.6,2.81,
CCCCCOCNc1n[n+]([O-])c2cc(OC)ccc2[n+]1[O-],0.55,3.63,16.9,2.81,12.9,0.45,7.11,2.51,30.9,5.04,
